Active and inactive are the calls of the source. The rule behind the calls is not given here.
Tests used:
[1] = target: T1, Free fatty acid receptor 1 (Homo sapiens, UniProt O14842); test: Partial agonist activity at human GPR40 expressed in CHO cells measured over 20 secs interval by luminometric analysis in presence of 0.01% human serum albumin; assay type: cell-based
Summary of the method: (§1)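 Aequorin chemiluminescence read-out of calcium flux in a CHO line stably transfected with human GPR40, giving EC50. Run in buffer containing 0.01% human serum albumin, or in 100% human serum to test activity with plasma proteins present.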

[2] = target: T1, Free fatty acid receptor 1; test: Partial agonist activity at human GPR40 expressed in CHO cells measured over 20 secs interval by luminometric analysis in presence of 100% human serum; assay type: cell-based; summary of the method: as §1
Mus musculus = test: Reduction of blood glucose AUC in human islet transplanted nude chimeric mouse at 100 ug/kg administered 1 hr prior to glucose challenge by OGTT; assay type: functional, organism-based
Summary of the method: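 Nude mice had their endogenous pancreatic β-cells ablated with streptozotocin and were rescued to euglycemia by human islets transplanted under the kidney capsule. Compound was dosed before a glucose challenge, and the glucose AUC was determined.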

[3] = target: T1, Free fatty acid receptor 1; test: Partial agonist activity at human GPR40 expressed in CHO cells measured over 20 secs interval by luminometric analysis; assay type: cell-based
Pancreatic islet = test: Induction of insulin release in human pancreatic islets; assay type: functional
[4] = target: T1, Free fatty acid receptor 1; test: Potency index , ratio of EC50 for AMG837 to EC50 for test compound for partial agonist activity at human GPR40 expressed in CHO cells measured over 20 secs interval by luminometric analysis in presence of 0.01% human serum albumin; assay type: cell-based

T1 sequence (O14842 whole entry): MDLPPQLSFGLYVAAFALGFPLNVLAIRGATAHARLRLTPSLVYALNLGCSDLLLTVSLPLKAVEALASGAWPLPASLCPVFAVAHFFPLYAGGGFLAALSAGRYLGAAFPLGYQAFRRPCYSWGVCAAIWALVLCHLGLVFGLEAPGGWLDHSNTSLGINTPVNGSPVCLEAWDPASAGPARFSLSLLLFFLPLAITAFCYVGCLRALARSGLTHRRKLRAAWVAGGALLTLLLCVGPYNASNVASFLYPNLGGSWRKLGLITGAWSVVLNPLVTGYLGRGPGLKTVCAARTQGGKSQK

Row | SMILES | EC50 [1] | EC50 [2] | other results
1 | COc1ccccc1-c1cccc(COc2ccc([C@H](CC(=O)O)c3nccn3C)cc2)c1 | 410 nM |  | 
2 | Cc1cccc(C)c1-c1cccc(COc2ccc([C@H](CC(=O)O)c3nccn3C)cc2)c1 | 58 nM | 29000 nM | 
3 | CC[C@H](C)[C@H](NC(=O)[C@H](Cc1ccccc1)NC(=O)[C@H](CCC(=O)O)NC(=O)[C@H](CCCCN)NC(=O)[C@H](C)NC(=O)[C@H](C)NC(=O)[C@H](CCC(=O)O)NC(=O)CNC(=O)[C@H](CCC(=O)O)NC(=O)[C@H](CC(C)C)NC(=O)[C@H](Cc1ccc(O)cc1)NC(=O)[C@H](CO)NC(=O)[C@H](CO)NC(=O)[C@@H](NC(=O)[C@H](CC(=O)O)NC(=O)[C@H](CO)NC(=O)[C@@H](NC(=O)[C@H](Cc1ccccc1)NC(=O)[C@@H](NC(=O)CNC(=O)[C@H](CCC(=O)O)NC(=O)[C@H](C)NC(=O)[C@@H](N)Cc1cnc[nH]1)[C@@H](C)O)[C@@H](C)O)C(C)C)C(=O)N[C@@H](C)C(=O)N[C@@H](Cc1c[nH]c2ccccc12)C(=O)N[C@@H](CC(C)C)C(=O)N[C@H](C(=O)N[C@@H](CCCCN)C(=O)NCC(=O)N[C@@H](CCCNC(=N)N)C(=O)NCC(=O)O)C(C)C |  |  | Activity (Mus musculus): Active
4 | Cn1ccnc1[C@@H](CC(=O)O)c1ccc(OCc2cccc(-c3ccccc3C#N)c2)cc1 | 690 nM |  | 
5 | Cn1ccnc1[C@@H](CC(=O)O)c1ccc(OCc2cccc(-c3ccc(Cl)cc3Cl)c2)cc1 | 69 nM | 30000 nM | 
6 | Cn1ccnc1C(CC(=O)O)c1ccc(OCc2cccc(-c3ccc(C(F)(F)F)cc3)c2)cc1 (racemic) |  |  | EC50 [3]: 130 nM
7 | CC#C[C@@H](CC(=O)O)c1ccc(OCc2cccc(-c3ccc(C(F)(F)F)cc3)c2)cc1 |  |  | Activity (Pancreatic islet): Active
8 | O=C(O)CC(c1ccc(OCc2cccc(-c3ccc(C(F)(F)F)cc3)c2)cc1)c1nccs1 (racemic) |  |  | EC50 [3]: 120 nM
9 | Cn1ccnc1[C@@H](CC(=O)O)c1ccc(OCc2cccc(-c3ccccc3Cl)c2)cc1 | 43 nM | 56000 nM | Ratio EC50 [4]: 2
10 | O=C(O)CC(c1ccccc1)c1ccc(OCc2cccc(-c3ccc(C(F)(F)F)cc3)c2)cc1 (racemic) |  |  | EC50 [3]: 330 nM
11 | O=C(O)CC(c1ccc(OCc2cccc(-c3ccc(C(F)(F)F)cc3)c2)cc1)c1ccccn1 (racemic) |  |  | EC50 [3]: 330 nM
12 | Cc1ccc(F)cc1-c1cccc(COc2ccc([C@H](CC(=O)O)c3nccn3C)cc2)c1 | 36 nM | 42000 nM | 
13 | COc1ccc(-c2cccc(COc3ccc([C@H](CC(=O)O)c4nccn4C)cc3)c2)cc1 | 440 nM |  | 
14 | Cc1cc(Cl)ccc1-c1cc(COc2ccc([C@H](CC(=O)O)c3nccn3C)cc2)ccc1C | 97 nM | 9800 nM | 
15 | O=C(O)CC(c1ccc(OCc2cccc(-c3ccc(C(F)(F)F)cc3)c2)cc1)c1cccnc1 (racemic) |  |  | EC50 [3]: 400 nM
16 | COc1cccc(-c2cccc(COc3ccc([C@H](CC(=O)O)c4nccn4C)cc3)c2)c1 | 750 nM |  | 
17 | Cn1ccnc1[C@@H](CC(=O)O)c1ccc(OCc2cccc(-c3ccccc3S(C)(=O)=O)c2)cc1 | 23000 nM |  | 
18 | Cc1c(Cl)cccc1-c1cccc(COc2ccc([C@H](CC(=O)O)c3nccn3C)cc2)c1 | 61 nM | 22000 nM | 
19 | CCc1ccccc1-c1cccc(COc2ccc([C@H](CC(=O)O)c3nccn3C)cc2)c1 | 48 nM | 65000 nM | 
20 | Cc1cc(Cl)ccc1-c1cccc(COc2ccc([C@H](CC(=O)O)c3nccn3C)cc2)c1C | 240 nM | 23000 nM | 
21 | Cc1ccccc1-c1cccc(COc2ccc([C@H](CC(=O)O)c3nccn3C)cc2)c1 | 43 nM | 89000 nM | Ratio EC50 [4]: 2
22 | O=C(O)CC(c1ccc(OCc2cccc(-c3ccc(C(F)(F)F)cc3)c2)cc1)c1cccs1 (racemic) |  |  | EC50 [3]: 190 nM
23 | O=C(O)CC(c1ccncc1)c1ccc(OCc2cccc(-c3ccc(C(F)(F)F)cc3)c2)cc1 (racemic) |  |  | EC50 [3]: 190 nM
24 | Cn1ccnc1[C@@H](CC(=O)O)c1ccc(OCc2cccc(-c3ccccc3OC(F)(F)F)c2)cc1 | 112 nM | 61000 nM | 
25 | Cc1cc(F)ccc1-c1cccc(COc2ccc([C@H](CC(=O)O)c3nccn3C)cc2)c1 | 59 nM | 21000 nM | 
